Published values pooled from the literature.
Compare with care: the assays were run in different laboratories.
Target: STE20-like serine/threonine-protein kinase (SLK, Homo sapiens, UniProt Q9H2G2)

C#Cc1cc(-c2cc(Nc3nc(N[C@@H](C)c4ccc(F)cn4)ncc3Cl)n[nH]2)ccc1C=O — inhibition (enzyme activity, inhibitor; 0.2 µM): 54.5%
C=CC(=O)N1CCC([C@@H]2CCNc3c(C(N)=O)c(-c4ccc(Oc5ccccc5)cc4)nn32)CC1 — inhibition (enzyme activity, inhibitor; 1 µM): 0%
CNS(=O)(=O)c1ccc(Nc2ncc(C(F)(F)F)c(N3CCC[C@](C)(O)C3)n2)c(C)c1 — remaining binding (binding, competition with immobilised ligand; 1 µM): 96%
C[C@H]1CC[C@H](n2c3cnccc3c3cnc(Nc4ccc5c(n4)CCN(C(=O)CO)C5)nc32)CC1 — remaining binding (binding, competition with immobilised ligand; 1 µM): 78%
CCCCC(=O)Nc1ccc(-c2ccc3ncn(CCC)c(=O)c3c2)cn1 — remaining binding (binding, competition with immobilised ligand; 0.5 µM): 100%
CC#CC(=O)N1CCC[C@H]1c1nc(-c2ccc(C(=O)Nc3ccccn3)cc2)c2c(N)nccn12 — inhibition (enzyme activity, inhibitor; 1 µM): 0%
C[C@]1(O)CCCN(c2nc(Nc3ccc(S(=O)(=O)N[C@H]4CC[C@H](CN5CCN(c6ccc(C7CCC(=O)NC7=O)cc6F)CC5)CC4)cc3Cl)ncc2C(F)(F)F)C1 (some centres unmarked) — remaining binding (binding, competition with immobilised ligand; 1 µM): 100%
CN1CCN(C(=O)c2ccc(NC(=O)Nc3ccc(N(C)c4ccnc(Nc5ccc(CS(C)(=O)=O)cc5)n4)cc3)cc2)CC1 — remaining binding (binding, competition with immobilised ligand; 1 µM): 8.9%
